Assay results taken from ChEMBL document CHEMBL1123467, “Comparison of the chemical reactivities and antineoplastic activities of alpha,beta-, alpha,beta'-, beta,beta'-, and alpha,alpha'-bis[[[(2-propylamino)carbonyl]oxy]methyl]-substituted pyrroles” (1986).
Where “and” joins values, the source holds several entries; their conditions need not be identical. Equal values may be shown once.

What was measured:
P388 [1] = assay: Compound was tested for the antitumor activity against P388 lymphocytic leukemia at dose level of 60 mg/kg; format: functional, Mus musculus
P388 [2] = assay: Compound was tested for the antitumor activity against P388 lymphocytic leukemia at dose level of 60 mg/kg; 6/6; format: functional, Mus musculus
[3] = Pseudo-first order rate constant for the reaction with 4-(p-Nitrobenzyl)pyridine
Summary of the method: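 Alkylating ability was measured against 4-(p-nitrobenzyl)pyridine (NBP), with 0.2 µmol alkylating agent and 240 µmol NBP as starting amounts. At timed points the mixture was diluted with acetone, mixed 3 s, and read at once at 570 nm. The blank was NBP, water, absolute ethanol, base solution and acetone. k' = slope of E570 vs time. Competing hydrolysis was assumed minor and neglected in the initial phase.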

P388 [4] = assay: Compound was tested in vivo for its antitumor activity against P388 lymphocytic leukemia at dose level of 240 mg/kg; Toxic dose; format: functional, organism-based; set-up: dose 240 mg/kg; settings: Mus musculus
P388 [5] = assay: Compound was tested in vivo for the antitumor activity against P388 lymphocytic leukemia at dose level of 20 mg/kg; format: functional, Mus musculus
P388 [6] = assay: Compound was tested for the antitumor activity against P388 lymphocytic leukemia at dose level of 240 mg/kg; 6/6; format: functional, Mus musculus
P388 [7] = assay: Compound was tested in vivo for its antitumor activity against P388 lymphocytic leukemia at dose level of 60 mg/kg; format: functional, Mus musculus
P388 [8] = assay: Compound was tested in vivo for its antitumor activity against P388 lymphocytic leukemia at dose level of 40 mg/kg; format: functional, Mus musculus
P388 [9] = assay: Compound was tested for the antitumor activity against P388 lymphocytic leukemia at dose level of 40 mg/kg; 6/6; format: functional, Mus musculus
P388 [10] = assay: Compound was tested for the antitumor activity against P388 lymphocytic leukemia at dose level of 240 mg/kg; format: functional, Mus musculus
P388 [11] = assay: Compound was tested for the antitumor activity against P388 lymphocytic leukemia at dose level of 120 mg/kg; 6/6; format: functional, Mus musculus
P388 [12] = assay: Compound was tested in vivo for the antitumor activity against P388 lymphocytic leukemia at dose level of 60 mg/kg; format: functional, Mus musculus
P388 [13] = assay: Compound was tested for the antitumor activity against P388 lymphocytic leukemia at dose level of 40 mg/kg; format: functional, Mus musculus
P388 [14] = assay: Compound was tested for the antitumor activity against P388 lymphocytic leukemia at dose level of 20 mg/kg; 6/6; format: functional, Mus musculus
P388 [15] = assay: Compound was tested in vivo for its antitumor activity against P388 lymphocytic leukemia at dose level of 120 mg/kg; Toxic dose; format: functional, organism-based; set-up: dose 120 mg/kg; settings: Mus musculus
P388 [16] = assay: Compound was tested for the antitumor activity against P388 lymphocytic leukemia at dose level of 120 mg/kg; format: functional, Mus musculus
P388 [17] = assay: Compound was tested in vivo for its antitumor activity against P388 lymphocytic leukemia at dose level of 20 mg/kg; format: functional, Mus musculus
P388 [18] = assay: Compound was tested in vivo for the antitumor activity against P388 lymphocytic leukemia at dose level of 120 mg/kg; format: functional, Mus musculus
P388 [19] = assay: Compound was tested in vivo for the antitumor activity against P388 lymphocytic leukemia at dose level of 40 mg/kg; format: functional, Mus musculus
P388 [20] = assay: Compound was tested for the antitumor activity against P388 lymphocytic leukemia at dose level of 20 mg/kg; format: functional, Mus musculus
P388 [21] = assay: Compound was tested in vivo for its antitumor activity against P388 lymphocytic leukemia and at dose level of 120 mg/kg; Toxic dose; format: functional, organism-based; set-up: dose 120 mg/kg; settings: Mus musculus
[22] = Compound was tested in vivo for the antitumor activity against solid tumor models at dose level of 100 mg/kg (LOX assay); format: functional, Homo sapiens
Homo sapiens [23] = assay: Compound was tested for the antitumor activity against solid tumor models at t dose level of 200 mg/kg (MX-1 assay); format: functional
P388 [24] = assay: Compound was tested in vivo for its antitumor activity against P388 lymphocytic leukemia at dose level of 30 mg/kg; format: functional, Mus musculus
P388 [25] = assay: Compound was tested for the antitumor activity against P388 lymphocytic leukemia at dose level of 30 mg/kg; format: functional, Mus musculus
P388 [26] = assay: Compound was tested for the antitumor activity against P388 lymphocytic leukemia at dose level of 15 mg/kg; format: functional, Mus musculus
P388 [27] = assay: Compound was tested in vivo for its antitumor activity against P388 lymphocytic leukemia at dose level of 15 mg/kg; format: functional, Mus musculus
P388 [28] = assay: Compound was tested for the antitumor activity against P388 lymphocytic leukemia at dose level of 120 mg/kg; 5/6; format: functional, Mus musculus
P388 [29] = assay: Compound was tested for the antitumor activity against P388 lymphocytic leukemia at dose level of 30 mg/kg; 6/6; format: functional, Mus musculus
M5076 [30] = assay: Compound was tested in vivo for the antitumor activity against solid tumor models at dose level of 50 mg/kg (M5076 assay); format: functional
P388 [31] = assay: Compound was tested in vivo for the antitumor activity against P388 lymphocytic leukemia at dose level of 15 mg/kg; format: functional, Mus musculus
Homo sapiens [32] = assay: Compound was tested in vivo for the antitumor activity against solid tumor models at dose level of 200 mg/kg (MX-1 assay); format: functional
[33] = Compound was tested for the antitumor activity against solid tumor models at dose level of 100 mg/kg (LOX assay); format: functional, Homo sapiens
P388 [34] = assay: Compound was tested for the antitumor activity against P388 lymphocytic leukemia at dose level of 240 mg/kg; 0/6; format: functional, Mus musculus
M5076 [35] = assay: Compound was tested for the antitumor activity against solid tumor models at dose level of 50 mg/kg (M5076 assay); format: functional
P388 [36] = assay: Compound was tested in vivo for the antitumor activity against P388 lymphocytic leukemia at dose level of 30 mg/kg; format: functional, Mus musculus
P388 [37] = assay: Compound was tested for the antitumor activity against P388 lymphocytic leukemia at dose level of 15 mg/kg; 6/6; format: functional, Mus musculus
Homo sapiens [38] = assay: Compound was tested in vivo for the antitumor activity against solid tumor models at dose level of 800 mg/kg (MX-1 assay); format: functional
P388 [39] = assay: Compound was tested in vivo for the antitumor activity against P388 lymphocytic leukemia at dose level of 240 mg/kg; format: functional, Mus musculus
P388 [40] = assay: Compound was tested in vivo for its antitumor activity against P388 lymphocytic leukemia at dose level of 120 mg/kg; format: functional, Mus musculus
M5076 [41] = assay: Compound was tested for the antitumor activity against solid tumor models at dose level of 800 mg/kg (M5076 assay); format: functional
Homo sapiens [42] = assay: Compound was tested for the antitumor activity against solid tumor models at t dose level of 800 mg/kg (MX-1 assay); format: functional
P388 [43] = assay: Compound was tested in vivo for its antitumor activity against P388 lymphocytic leukemia at dose level of 240 mg/kg; format: functional, Mus musculus
[44] = Compound was tested in vivo for the antitumor activity against solid tumor models at dose level of 400 mg/kg (LOX assay); format: functional, Homo sapiens
M5076 [45] = assay: Compound was tested in vivo for the antitumor activity against solid tumor models at dose level of 800 mg/kg (M5076 assay); format: functional, Homo sapiens
[46] = Compound was tested for the antitumor activity against solid tumor models at dose level of 400 mg/kg (LOX assay); format: functional, Homo sapiens

Compound | Weight difference (P388 [1]) [g] | TDS (P388 [2]) | K' [3] [abs/time] | KE (P388 [4]) | TDS (P388 [6]) | KE (P388 [7]) | Weight difference (P388 [10]) [g] | TDS (P388 [11]) | T/C (P388 [12]) [%] | Weight difference (P388 [16]) [g] | T/C (P388 [18]) [%] | T/C (P388 [39]) [%] | KE (P388 [40]) | KE (P388 [43]) | further results
CC(C)NC(=O)OCc1c(COC(=O)NC(C)C)c(-c2ccccc2)n(C)c1-c1ccccc1 | -2.2 | 6 | 0.00498 | Toxic | 6 | 6.43 | -5.5 | 6 | 209 | -4.4 | 94 |  |  |  | T/C (P388 [5]): 137% and 205%; KE (P388 [8]): 2.85; TDS (P388 [9]): 6; Weight difference (P388 [13]): -1.6 g; TDS (P388 [14]): 6; KE (P388 [15]): Toxic; KE (P388 [17]): 0.08; T/C (P388 [19]): 168%; Weight difference (P388 [20]): -0.1 g
CC(C)NC(=O)OCc1c(-c2ccccc2)c(COC(=O)NC(C)C)n(C)c1-c1ccccc1 | -3.8 | 6 | 0.00112 | Toxic |  | 3.89 |  |  | 180 | -4.5 |  |  |  |  | KE (P388 [21]): Toxic; T/C [22]: 180%; Weight difference (Homo sapiens [23]): -7.2 g; KE (P388 [24]): 0.88; Weight difference (P388 [25]): -5.3 g; Weight difference (P388 [26]): -3.7 g; KE (P388 [27]): -0.19; TDS (P388 [28]): 5; TDS (P388 [29]): 6; T/C (M5076 [30]): 139%; T/C (P388 [31]): 134%; T/C (Homo sapiens [32]): -3%; Weight difference [33]: -3.5 g; TDS (P388 [34]): 0; Weight difference (M5076 [35]): -2.5 g; T/C (P388 [36]): 150%; TDS (P388 [37]): 6
CC(C)NC(=O)OCc1c(-c2ccccc2)c(-c2ccccc2)n(C)c1COC(=O)NC(C)C | -1.1 | 6 | 0.00321 |  | 6 | 0.59 | -2.4 | 6 | 142 | 1.5 | 160 | 181 | 2.06 | 3.74 | T/C (Homo sapiens [38]): 0%; Weight difference (M5076 [41]): -2.8 g; Weight difference (Homo sapiens [42]): -5.3 g; T/C [44]: 301%; T/C (M5076 [45]): 178%; Weight difference [46]: -3.3 g
CC(C)NC(=O)OCc1c(-c2ccccc2)c(-c2ccccc2)c(COC(=O)NC(C)C)n1C | 0 |  | 0.00669 |  |  | -1.44 | -1.7 |  | 107 | -0.2 | 98 | 101 | -1.56 | -1.51 | TDS ratio (P388 [1]): 6; TDS ratio (P388 [10]): 6; TDS ratio (P388 [16]): 6
